# Data published in ChEMBL document CHEMBL5058577, “EUbOPEN Chemogenomics Library 2 (Multiplex)” (2022).
# Test system: U2OS
# Experiment: Multiplex assay against U2OS
# Assay type: toxicity, cell-based
# Conditions: human
# How it was run: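 Tubulin, mitochondrial-mass and membrane-permeability phenotypes are per cents of healthy-nucleus cells. Cells were gated by CellPathfinder machine learning into Hoechst high-intensity objects or normal cells, normal cells into healthy, pyknosed or fragmented nuclei, and pyknosed cells into mitotic or apoptotic. Before that, live cells stained at seeding with Hoechst33342, BioTracker Green Microtubule Cytoskeleton Dye, MitoTracker Red and Annexin V Alexa Fluor 680 were imaged on a CQ1 microscope at 37°C and 5% CO2 after compound addition.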
# [1] = 12 h, 1 µM, compound concentration 1 uM, replicate 1
# [2] = 12 h, 1 µM, compound concentration 1 uM, replicate 2
# [3] = 12 h, 10 µM, compound concentration 10 uM, replicate 1
# [4] = 12 h, 10 µM, compound concentration 10 uM, replicate 2
# [5] = 24 h, 1 µM, compound concentration 1 uM, replicate 1
# [6] = 24 h, 1 µM, compound concentration 1 uM, replicate 2
# [7] = 24 h, 10 µM, compound concentration 10 uM, replicate 1
# [8] = 24 h, 10 µM, compound concentration 10 uM, replicate 2
# [9] = 48 h, 1 µM, compound concentration 1 uM, replicate 1
# [10] = 48 h, 1 µM, compound concentration 1 uM, replicate 2
# [11] = 48 h, 10 µM, compound concentration 10 uM, replicate 1
# [12] = 48 h, 10 µM, compound concentration 10 uM, replicate 2
smiles,measurement,setting,value
Cc1nn(C)c2nc(NNC(=O)Nc3cc(Cl)nc(Cl)c3)cc(C(C)C)c12,Population Apoptotic (%),[1],76%
same,Population Fragmented Nuclei (%),[1],23%
same,Population Healthy Nuclei (%),[1],66%
same,Population Hoechst High Intensity Objects (%),[1],1%
same,Population Membrane Permeable-Phenotype (%),[1],5%
same,Population Mitochondria Different-Phenotype (%),[1],3%
same,Population Mitotic Cells (%),[1],24%
same,Population Normal (%),[1],98%
same,Population Pyknosed Nuclei (%),[1],9%
same,Population Tubulin-Different-Phenotype (%),[1],2%
same,Total Cell Count,[1],268
same,Population Apoptotic (%),[2],72%
same,Population Fragmented Nuclei (%),[2],14%
same,Population Healthy Nuclei (%),[2],76%
same,Population Hoechst High Intensity Objects (%),[2],2%
same,Population Membrane Permeable-Phenotype (%),[2],10%
same,Population Mitochondria Different-Phenotype (%),[2],7%
same,Population Mitotic Cells (%),[2],27%
same,Population Normal (%),[2],97%
same,Population Pyknosed Nuclei (%),[2],8%
same,Population Tubulin-Different-Phenotype (%),[2],7%
same,Total Cell Count,[2],131
same,Population Apoptotic (%),[3],77%
same,Population Fragmented Nuclei (%),[3],21%
same,Population Healthy Nuclei (%),[3],56%
same,Population Hoechst High Intensity Objects (%),[3],7%
same,Population Membrane Permeable-Phenotype (%),[3],75%
same,Population Mitochondria Different-Phenotype (%),[3],46%
same,Population Mitotic Cells (%),[3],22%
same,Population Normal (%),[3],92%
same,Population Pyknosed Nuclei (%),[3],21%
same,Population Tubulin-Different-Phenotype (%),[3],80%
same,Total Cell Count,[3],222
same,Population Apoptotic (%),[4],47%
same,Population Fragmented Nuclei (%),[4],15%
same,Population Healthy Nuclei (%),[4],63%
same,Population Hoechst High Intensity Objects (%),[4],4%
same,Population Membrane Permeable-Phenotype (%),[4],57%
same,Population Mitochondria Different-Phenotype (%),[4],63%
same,Population Mitotic Cells (%),[4],52%
same,Population Normal (%),[4],95%
same,Population Tubulin-Different-Phenotype (%),[4],77%
same,Total Cell Count,[4],104
same,Population Apoptotic (%),[5],80%
same,Population Fragmented Nuclei (%),[5],20%
same,Population Healthy Nuclei (%),[5],71%
same,Population Hoechst High Intensity Objects (%),[5],0%
same,Population Membrane Permeable-Phenotype (%),[5],4%
same,Population Mitochondria Different-Phenotype (%),[5],2%
same,Population Mitotic Cells (%),[5],19%
same,Population Normal (%),[5],99%
same,Population Pyknosed Nuclei (%),[5],8%
same,Population Tubulin-Different-Phenotype (%),[5],1%
same,Total Cell Count,[5],328
same,Population Apoptotic (%),[6],93%
same,Population Fragmented Nuclei (%),[6],17%
same,Population Healthy Nuclei (%),[6],73%
same,Population Hoechst High Intensity Objects (%),[6],2%
same,Population Membrane Permeable-Phenotype (%),[6],9%
same,Population Mitochondria Different-Phenotype (%),[6],4%
same,Population Mitotic Cells (%),[6],6%
same,Population Normal (%),[6],97%
same,Population Pyknosed Nuclei (%),[6],9%
same,Population Tubulin-Different-Phenotype (%),[6],4%
same,Total Cell Count,[6],168
same,Population Apoptotic (%),[7],78%
same,Population Fragmented Nuclei (%),[7],19%
same,Population Healthy Nuclei (%),[7],49%
same,Population Hoechst High Intensity Objects (%),[7],5%
same,Population Membrane Permeable-Phenotype (%),[7],69%
same,Population Mitochondria Different-Phenotype (%),[7],58%
same,Population Mitotic Cells (%),[7],21%
same,Population Normal (%),[7],94%
same,Population Pyknosed Nuclei (%),[7],31%
same,Population Tubulin-Different-Phenotype (%),[7],77%
same,Total Cell Count,[7],218
same,Population Apoptotic (%),[8],69%
same,Population Fragmented Nuclei (%),[8],16%
same,Population Healthy Nuclei (%),[8],61%
same,Population Hoechst High Intensity Objects (%),[8],2%
same,Population Membrane Permeable-Phenotype (%),[8],42%
same,Population Mitochondria Different-Phenotype (%),[8],51%
same,Population Mitotic Cells (%),[8],30%
same,Population Normal (%),[8],97%
same,Population Pyknosed Nuclei (%),[8],21%
same,Population Tubulin-Different-Phenotype (%),[8],57%
same,Total Cell Count,[8],110
same,Population Apoptotic (%),[9],88%
same,Population Fragmented Nuclei (%),[9],17%
same,Population Healthy Nuclei (%),[9],75%
same,Population Hoechst High Intensity Objects (%),[9],2%
same,Population Membrane Permeable-Phenotype (%),[9],4%
same,Population Mitochondria Different-Phenotype (%),[9],3%
same,Population Mitotic Cells (%),[9],11%
same,Population Normal (%),[9],97%
same,Population Pyknosed Nuclei (%),[9],7%
same,Population Tubulin-Different-Phenotype (%),[9],2%
same,Total Cell Count,[9],504
same,Population Apoptotic (%),[10],86%
same,Population Fragmented Nuclei (%),[10],21%
same,Population Healthy Nuclei (%),[10],65%
same,Population Hoechst High Intensity Objects (%),[10],1%
same,Population Membrane Permeable-Phenotype (%),[10],8%
same,Population Mitochondria Different-Phenotype (%),[10],4%
same,Population Mitotic Cells (%),[10],13%
same,Population Normal (%),[10],98%
same,Population Pyknosed Nuclei (%),[10],12%
same,Population Tubulin-Different-Phenotype (%),[10],5%
same,Total Cell Count,[10],247
same,Population Apoptotic (%),[11],83%
same,Population Fragmented Nuclei (%),[11],24%
same,Population Healthy Nuclei (%),[11],43%
same,Population Hoechst High Intensity Objects (%),[11],9%
same,Population Membrane Permeable-Phenotype (%),[11],51%
same,Population Mitochondria Different-Phenotype (%),[11],46%
same,Population Mitotic Cells (%),[11],16%
same,Population Normal (%),[11],90%
same,Population Pyknosed Nuclei (%),[11],32%
same,Population Tubulin-Different-Phenotype (%),[11],49%
same,Total Cell Count,[11],244
same,Population Apoptotic (%),[12],80%
same,Population Healthy Nuclei (%),[12],48%
same,Population Hoechst High Intensity Objects (%),[12],6%
same,Population Mitochondria Different-Phenotype (%),[12],63%
same,Population Mitotic Cells (%),[12],20%
same,Population Normal (%),[12],93%
same,Population Pyknosed Nuclei (%),[12],27%
same,Population Tubulin-Different-Phenotype (%),[12],57%
same,Total Cell Count,[12],115
